Test results reported in ChEMBL document CHEMBL1133219, “Design and evaluation of dihydroisoquinolines as potent and orally bioavailable human cytomegalovirus inhibitors” (Bioorg Med Chem Lett, 2000).
Values after ≈ are worked out from the molar mass of the structure shown.

Key:
[1] = system: Hs68; experiment: Cytotoxic activity in Hs 68 cell line by inhibition of cell proliferation; format: functional; settings: Homo sapiens
[2] = system: Human betaherpesvirus 5; experiment: Antiviral activity determined against human cytomegalovirus (HCMV) in Hs 68 cell line by plaque reduction assay; format: functional, organism-based; settings: Human betaherpesvirus 5, Hs68
[3] = system: Mus musculus; experiment: The area under concentration-time curve(AUC) was determined at 5 mg/kg of compound dose, administered intravenously in mice; format: ADME, organism-based; parameters: dose 5 mg/kg, route intravenous; settings: in vivo, iv
Summary of the method: (§1)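 Mice dosed po or iv, and plasma sampled over time. Non-compartmental analysis of mean plasma concentrations gave Cmax, AUC and t1/2. AUC taken by linear trapezoidal method from zero to last sample, extrapolated to infinity with terminal slope λz. t1/2 = 0.693/λz. Mean of triplicates (SD<8%).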

[4] = system: Mus musculus; experiment: The area under concentration-time curve(AUC) was determined at 50 mg/kg of compound dose, administered perorally in mice; format: ADME, organism-based; parameters: dose 50 mg/kg, route oral; settings: in vivo, po; summary of the method: as §1
[5] = Pharmacokinetic studies were carried out in vivo after administration of compound at 50 mg/kg perorally in mice; format: ADME, organism-based; parameters: dose 50 mg/kg, route oral; settings: mouse, po; summary of the method: as §1
[6] = (§2) Half life was evaluated at 50 mg/kg of compound dose, administered perorally in mice; format: ADME, organism-based; parameters: dose 50 mg/kg, route oral; settings: mouse, in vivo, po
Summary of the method: (§3)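 Mouse PK with plasma levels after oral dosing. Mean plasma data analysed non-compartmentally. Terminal slope (λz) obtained from the concentration-time curve, and t1/2 taken as 0.693/λz. Data are means of triplicates (SD<8%).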

[7] = Pharmacokinetic studies were carried out in vivo after administration of compound at 5 mg/kg intravenously in mice; format: ADME, organism-based; parameters: dose 5 mg/kg, route intravenous; settings: mouse, iv; summary of the method: as §1
[8] = system: Mus musculus; experiment: The area under concentration-time curve(AUC) was determined at 5 mg/kg of compound dose, administered perorally in mice; format: ADME, organism-based; parameters: dose 5 mg/kg, route oral; settings: in vivo, po; summary of the method: as §1
[9] = system: Mus musculus; experiment: The area under concentration-time curve(AUC) was determined at 50 mg/kg of compound dose, administered intravenously in mice; format: ADME, organism-based; parameters: dose 50 mg/kg, route intravenous; settings: in vivo, iv; summary of the method: as §1
[10] = Pharmacokinetic studies were carried out in vivo after administration of compound at 5 mg/kg perorally in mice; format: ADME, organism-based; parameters: dose 5 mg/kg, route oral; settings: mouse, po; summary of the method: as §1
[11] = Pharmacokinetic studies were carried out in vivo after administration of compound at 50 mg/kg intravenously in mice; format: ADME, organism-based; parameters: dose 50 mg/kg, route intravenous; settings: mouse, iv; summary of the method: as §1
[12] = Percent oral bioavailability was determined after administration of compound at 5 mg/kg perorally in mice; format: ADME, organism-based; settings: mouse, in vivo, read-out: BA
Summary of the method: (§4)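 Mouse PK comparing oral and intravenous dosing. AUC estimated by linear trapezoid from time zero to last sample, extrapolated to infinity via terminal slope. Oral bioavailability calculated as AUCpo,0-∞/AUCiv,0-∞ at the corresponding dose. Mean of triplicate data (SD<8%).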

[13] = Percent oral bioavailability was determined after administration of compound at 50 mg/kg perorally in mice; format: ADME, organism-based; settings: mouse, in vivo, read-out: BA; summary of the method: as §4
[14] = Half life was evaluated at 5 mg/kg of compound dose, administered perorally in mice; format: ADME, organism-based; parameters: dose 5 mg/kg, route oral; settings: mouse, in vivo, po; summary of the method: as §3
[15] = system: Mus musculus; experiment: as §2; format: ADME, organism-based; parameters: dose 50 mg/kg, route oral; settings: in vivo, po; summary of the method: as §3
[16] = system: Mus musculus; experiment: Half life was evaluated at 5 mg/kg of compound dose, administered intravenously in mice; settings: in vivo, iv

SMILES	IC50 [2] [µg/mL]	CC50 [1] [µg/mL]	other results
COc1ccccc1CNC(=O)c1ccc2c(Cl)nccc2n1	> 10	~3.2 (≈ 9.76 µM)	–
O=C(NCCc1cccs1)C1=Cc2ccncc2CC1	0.17 (≈ 0.598 µM)	15 (≈ 52.7 µM)	–
O=C(NCCc1ccccc1)C1=Cc2ccncc2CC1	0.71 (≈ 2.55 µM)	25 (≈ 89.8 µM)	–
COc1ccc(OC)c(CCNC(=O)C2=Cc3ccncc3CC2)c1	0.23 (≈ 0.68 µM)	> 50	–
COc1ccccc1CNC(=O)c1ccc2c(N)nccc2n1	~10 (≈ 32.4 µM)	~12.5 (≈ 40.5 µM)	–
COc1ccccc1CNC(=O)c1ccc2c(OC)nccc2n1	> 25	> 50	–

Now from value to compound, other results behind:

IC50 [2] [µg/mL]	SMILES	CC50 [1] [µg/mL]	other results
> 25	COc1ccccc1CNC(=O)c1ccc2c(Br)nccc2n1	~25 (≈ 67.2 µM)	–
> 10	COc1ccccc1CNC(=O)c1ccc2c(C)nccc2n1	> 25	–
0.68 (≈ 2.11 µM)	CC(C)Oc1ccccc1CNC(=O)C1=Cc2ccncc2CC1	12.5 (≈ 38.8 µM)	–
0.64 (≈ 2.17 µM)	COc1ccccc1CNC(=O)C1=Cc2ccncc2CC1	> 50	AUC [3]: 57 ug m-1 min-1; AUC [4]: 734 ug m-1 min-1; Cmax [5]: 12500 ng/mL; half-life [6]: 42.3 min; Cmax [7]: 6940 ng/mL
0.1 (≈ 0.315 µM)	O=C(NCCc1c[nH]c2ccccc12)C1=Cc2ccncc2CC1	5 (≈ 15.8 µM)	AUC [3]: 94 ug m-1 min-1; AUC [8]: 21 ug m-1 min-1; AUC [9]: 2914 ug m-1 min-1; AUC [4]: 1762 ug m-1 min-1; Cmax [10]: 600 ng/mL; Cmax [11]: 57800 ng/mL; Cmax [5]: 15100 ng/mL; bioavailability [12]: 22.5%; bioavailability [13]: 60.4%; half-life [14]: 15.2 min; half-life [6]: 72.5 min; T1/2 [15]: 43.9 min; Cmax [7]: 5560 ng/mL; T1/2 [16]: 14.2 min
~10 (≈ 32.1 µM)	COc1ccccc1CNC(=O)c1ccc2c(F)nccc2n1	~10 (≈ 32.1 µM)	–
10 (≈ 32.4 µM)	COc1ccccc1CCNC(=O)C1=Cc2ccncc2CC1	> 25	–
25 (≈ 84.4 µM)	COc1ccccc1CNC(=O)C1CCc2cnccc2C1 (centres undefined)	100 (≈ 337 µM)	–
> 25	COc1ccccc1CNC(=O)c1ccc2c[n+]([O-])ccc2n1	100 (≈ 323 µM)	–
